According to ChEMBL document CHEMBL1914459 (Bioorg Med Chem Lett, 2011):

Assays:
[1] = molecular target: T1, Prostaglandin D2 receptor 2 (Homo sapiens, UniProt Q9Y5Y4); assay: Displacement of [3H]PGD2 from human CRTH2 receptor
T1 sequence (Q9Y5Y4 whole entry): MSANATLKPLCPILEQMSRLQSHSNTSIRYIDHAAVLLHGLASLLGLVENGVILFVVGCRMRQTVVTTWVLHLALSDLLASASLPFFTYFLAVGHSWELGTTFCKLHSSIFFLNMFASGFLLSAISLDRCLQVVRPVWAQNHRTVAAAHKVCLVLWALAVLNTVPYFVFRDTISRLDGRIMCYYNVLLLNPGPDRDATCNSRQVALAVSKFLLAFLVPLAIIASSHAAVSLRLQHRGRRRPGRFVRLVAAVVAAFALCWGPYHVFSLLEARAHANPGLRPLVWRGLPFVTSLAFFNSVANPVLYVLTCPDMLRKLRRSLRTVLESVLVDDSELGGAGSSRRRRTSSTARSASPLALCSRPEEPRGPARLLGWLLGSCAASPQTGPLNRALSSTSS
In short: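 Radioligand binding with ³H-PGD₂ as the labelled ligand; IC₅₀ reported as mean of n >2 measurements.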

[2] = molecular target: Aldehyde reductase AKR1A1 (Homo sapiens); assay: Inhibition of human recombinant aldose reductase 1 after 15 mins by spectrophotometry analysis
[3] = Intrinsic clearance in rat hepatocytes assessed as per 1 x 10^6 cells
[4] = Inhibition of human recombinant aldose reductase 2 after 15 mins by spectrophotometry analysis
[5] = Lipophilicity, log D of the compound at pH 7.4; conditions: buffer
[6] = Half life in Sprague-Dawley rat at 1 mg/kg, iv; assay type: ADME, organism-based; design: dose 1 mg/kg, route intravenous; conditions: in vivo
[7] = Oral bioavailability in Sprague-Dawley rat at 4 mg/kg; assay type: ADME, organism-based; conditions: in vivo
[8] = Volume of distribution at steady state in Sprague-Dawley rat at 1 mg/kg, iv; assay type: ADME, organism-based; design: dose 1 mg/kg, route intravenous; conditions: in vivo, read-out: Vdss
[9] = Clearance in Sprague-Dawley rat at 1 mg/kg, iv; assay type: ADME, organism-based; design: dose 1 mg/kg, route intravenous; conditions: in vivo
Cytochrome P450 2C9 = Cytochrome P450 2C9 (Homo sapiens, UniProt P11712); assay: Inhibition of CYP2C9; assay type: ADME
[10] = Oral bioavailability in Sprague-Dawley rat at 3 mg/kg; assay type: ADME, organism-based; conditions: in vivo
Homo sapiens = organism: Homo sapiens; assay: Selectivity ratio of IC50 for human recombinant aldose reductase 1 to IC50 for human CRTh2 receptor
In short: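 Ratio of two IC50s from separate assays. […] ALR1 activity was followed at […] as NADPH oxidation, at 22 °C. All reagents except NADPH were preincubated 15 min before NADPH started the reaction. Initial linear rates were corrected for non-enzymatic NADPH oxidation, and % inhibition was taken against no-compound control.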

[11] = molecular target: T1, Prostaglandin D2 receptor 2; assay: Antagonist activity at human CRTh2 receptor expressed in HEK cells assessed as inhibition of PGD2-induced calcium flux; assay type: functional, cell-based, HEK293
[12] = molecular target: Aldo-keto reductase family 1 member B1 (Rattus norvegicus, UniProt P07943); assay: Inhibition of rat aldose reductase

Sequence of Cytochrome P450 2C9 (P11712 whole entry): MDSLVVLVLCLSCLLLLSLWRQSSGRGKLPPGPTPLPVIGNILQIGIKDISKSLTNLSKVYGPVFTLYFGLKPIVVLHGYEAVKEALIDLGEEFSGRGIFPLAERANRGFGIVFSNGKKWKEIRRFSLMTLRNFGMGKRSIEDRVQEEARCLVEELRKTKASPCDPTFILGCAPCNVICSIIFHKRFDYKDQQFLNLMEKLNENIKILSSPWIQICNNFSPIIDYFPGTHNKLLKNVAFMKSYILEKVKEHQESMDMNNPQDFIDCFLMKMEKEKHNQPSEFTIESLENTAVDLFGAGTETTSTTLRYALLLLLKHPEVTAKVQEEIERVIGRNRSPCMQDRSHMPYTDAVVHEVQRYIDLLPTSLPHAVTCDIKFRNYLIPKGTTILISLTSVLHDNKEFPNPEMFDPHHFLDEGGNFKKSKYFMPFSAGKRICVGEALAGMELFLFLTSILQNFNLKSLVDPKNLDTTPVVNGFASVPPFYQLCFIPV

IC50 [1] [nM]	hepatocyte CLint [3] [µL/min/1e6 cells]	IC50 [4] [nM]	logD [5]	further results	Structure (SMILES)
794	–	–	–	–	Cn1c(CC(=O)O)c(Sc2ccccc2)c2ccccc21
1.6	19	> 7940	1.8	IC50 [2]: 3160 nM	Cc1c(Sc2ccc(Cl)cc2)c2cc(F)ccc2n1CC(=O)O
1470	–	–	–	–	Cc1c(Sc2ccc(Cl)cc2)c2cc(Cl)ccc2n1Cc1nnn[nH]1
1.8	6	> 5310	0.2	half-life [6]: 1.7 h; bioavailability [7]: 42%; Vd [8]: 1.1 L/kg; clearance [9]: 11 mL/min/kg; IC50 (Cytochrome P450 2C9): 10000 nM	Cc1c(Sc2ccc(Cl)cc2)c2c(NS(C)(=O)=O)cccc2n1CC(=O)O
126	–	–	–	–	Cc1ccc2c(c1)c(S(=O)(=O)c1c(Cl)cccc1Cl)c(C)n2CC(=O)O
7.1	< 1	4470	0.4	half-life [6]: 0.9 h; bioavailability [10]: < 10%; Ratio IC50 (Homo sapiens): 100; IC50 [2]: 708 nM; Vd [8]: 0.2 L/kg; clearance [9]: 4 mL/min/kg	CC(=O)Nc1cccc2c1c(S(=O)(=O)c1ccc(Cl)cc1)c(C)n2CC(=O)O
79	–	–	–	–	Cc1ccc2c(c1)c(S(=O)(=O)c1cccc(Cl)c1)c(C)n2CC(=O)O
42	64	2000	2.5	–	Cc1c(Sc2ccc(Cl)cc2)c2ccc(Cl)cc2n1CC(=O)O
178	29	–	–	–	Cc1c(Sc2ccc(Cl)cc2)c2cc(Cl)c(C#N)cc2n1CC(=O)O
15	18	–	–	IC50 (Cytochrome P450 2C9): 800 nM; IC50 [11]: 87 nM	Cc1ccc2c(c1)c(Sc1ccc(Cl)cc1)c(C)n2CC(=O)O
1	25	–	2.6	–	Cc1c(Sc2ccc(Cl)cc2)c2c(-c3ccccc3)cccc2n1CC(=O)O
3.5	8	–	-1	half-life [6]: 1.4 h; bioavailability [10]: > 46%; Vd [8]: 1.7 L/kg; clearance [9]: 20 mL/min/kg	Cc1c(Oc2ccc(Cl)cc2)c2c(NS(C)(=O)=O)cccc2n1CC(=O)O
25	–	5010	2.2	IC50 [2]: 1780 nM	Cc1c(Sc2ccc(Cl)cc2)c2c(Cl)cccc2n1CC(=O)O
11	–	–	0.6	–	Cc1c(Sc2ccc(Cl)cc2)c2c(S(C)(=O)=O)cccc2n1CC(=O)O
89	–	–	–	–	O=C(O)Cn1cc(Sc2ccc(Cl)cc2)c2cc(Cl)ccc21
159	< 3	–	0.8	–	Cc1c(Sc2ccc(Cl)cc2)c2ccc(S(C)(=O)=O)cc2n1CC(=O)O
5	< 3	–	1.3	–	Cc1c(Oc2ccc(Cl)cc2)c2cc(F)ccc2n1CC(=O)O
26	–	6310	0.1	–	Cc1ccc2c(c1)c(S(=O)(=O)c1ccc(Cl)cc1)c(C)n2CC(=O)O
6.1	6	4730	1.6	IC50 [2]: 2240 nM	Cc1c(Sc2ccc(Cl)cc2)c2c(C#N)c(Cl)ccc2n1CC(=O)O
1000	< 5	–	0.1	–	Cc1ccc2c(c1)c([S+]([O-])c1ccc(Cl)cc1)c(C)n2CC(=O)O (stereo unspecified)
3.5	–	> 10000	0.3	IC50 [2]: 3980 nM	CCS(=O)(=O)c1ccc(Oc2c(C)n(CC(=O)O)c3ccc(C(F)(F)F)cc23)cc1
56	8	–	0.2	–	CC(=O)Nc1ccc2c(c1)c(Sc1ccc(Cl)cc1)c(C)n2CC(=O)O
56	–	–	0.4	–	Cc1ccc2c(n1)c(Sc1ccc(Cl)cc1)c(C)n2CC(=O)O
32	–	–	0.9	–	Cc1c(Sc2ccc(Cl)cc2)c2c(Cl)nccc2n1CC(=O)O

IC50 [1] [nM]	hepatocyte CLint [3] [µL/min/1e6 cells]	IC50 [4] [nM]	logD [5]	further results	Structure (SMILES)
71	14	724	-0.4	Ratio IC50 (Homo sapiens): < 20; IC50 [2]: 115 nM	COc1cccc(S(=O)(=O)c2c(C)n(CC(=O)O)c3ccc(C)cc23)c1
3.5	–	–	–	–	Cc1c(Sc2ccc(Cl)cc2)c2c(-c3nccs3)cccc2n1CC(=O)O
–	–	–	1.6	–	CCN(C(C)=O)c1cccc2c1c(Sc1ccc(Cl)cc1)c(C)n2CC(=O)O
13	–	–	–	IC50 [11]: 35 nM	Cc1c(Sc2ccc(Cl)cc2)c2cc(Cl)ccc2n1CC(=O)O
3	31	3160	1.9	–	Cc1ccc2c(c1)c(Sc1cccc(Cl)c1)c(C)n2CC(=O)O
60	75	11200	2	–	Cc1c(Sc2ccc(Cl)cc2)c2cccc(Cl)c2n1CC(=O)O
2.6	24	11200	1.7	–	Cc1ccc2c(c1)c(Sc1ccccc1Cl)c(C)n2CC(=O)O
1.4	7	> 10000	-0.1	IC50 (Cytochrome P450 2C9): 5200 nM	Cc1ccc2c(c1)c(Sc1ccc(S(C)(=O)=O)cc1)c(C)n2CC(=O)O
178	21	–	–	–	Cc1ccc2c(c1)c(S(=O)(=O)c1ccccc1Cl)c(C)n2CC(=O)O
36	–	–	–	–	CCS(=O)(=O)Nc1cccc2c1c(Oc1ccc(Cl)cc1)c(C)n2CC(=O)O
7.9	–	> 5840	-0.8	IC50 [2]: 63 nM	Cc1c(S(=O)(=O)c2ccc(Cl)cc2)c2c(NS(C)(=O)=O)cccc2n1CC(=O)O
45	< 3	–	-0.9	–	CNC(=O)c1cccc2c1c(Sc1ccc(Cl)cc1)c(C)n2CC(=O)O
7.1	24	251	1	IC50 [2]: 282 nM	COc1ccc(Sc2c(C)n(CC(=O)O)c3ccc(C)cc23)cc1
3.5	–	4470	3.7	IC50 [2]: 1780 nM	Cc1c(Sc2ccc(Cl)cc2)c2cc(-c3ccccc3)ccc2n1CC(=O)O
501	–	–	–	–	Cc1c(Sc2ccc(Cl)cc2)c2cc(Cl)ccc2n1C(C)C(=O)O (stereo unspecified)
4	14	–	–	–	Cc1c(Oc2ccc(Cl)cc2)c2c(-c3ccccc3)cccc2n1CC(=O)O
20	–	–	–	IC50 [12]: 157 nM; IC50 [11]: 25 nM	Cc1ccc2c(c1)c(Sc1ccccc1)c(C)n2CC(=O)O
11	–	–	2.3	–	Cc1c(Oc2ccc(Cl)cc2)c2cc(C(F)(F)F)ccc2n1CC(=O)O
71	–	–	0.5	–	Cc1c(Sc2ccc(Cl)cc2)c2cc(S(C)(=O)=O)ccc2n1CC(=O)O
1.3	–	3550	2.2	IC50 [2]: 2240 nM	Cc1c(F)ccc2c1c(Sc1ccc(Cl)cc1)c(C)n2CC(=O)O
7.1	< 3	–	-0.2	–	Cc1c(S(=O)(=O)c2ccc(Cl)cc2)c2cc(F)ccc2n1CC(=O)O
0.6	12	–	0	–	Cc1c(Sc2ccc(Cl)cc2)c2c(-c3cnccn3)cccc2n1CC(=O)O
18	–	–	-1.4	–	CC(=O)Nc1cccc2c1c(Oc1ccc(Cl)cc1)c(C)n2CC(=O)O
